Experimental data: ChEMBL document CHEMBL1159067, “Benzimidazole- and indole-substituted 1,3'-bipyrrolidine benzamides as histamine H3 receptor antagonists” (Bioorg Med Chem Lett, 2010)
Values after ≈ are worked out from the molar mass of the structure shown. Active and inactive are the calls of the source. No cut-off for these calls is given here.

Experiments:
[1] = Fraction unbound in rat brain at 10 mg/kg, ip; format: ADME, organism-based; design: dose 10 mg/kg, route intraperitoneal
[2] = AUC in rat plasma at 10 mg/kg, ip; format: ADME, organism-based; design: dose 10 mg/kg, route intraperitoneal
[3] = Cmax in rat brain at 10 mg/kg, ip; format: ADME, organism-based; design: dose 10 mg/kg, route intraperitoneal
[4] = Half life in rat at 10 mg/kg, po; format: ADME, organism-based; design: dose 10 mg/kg, route oral; conditions: in vivo
[5] = Plasma clearance in rat at 2 mg/kg, iv; format: ADME, organism-based; design: dose 2 mg/kg, route intravenous
[6] = Volume of distribution at steady state in rat at 2 mg/kg, iv; format: ADME, organism-based; design: dose 2 mg/kg, route intravenous; conditions: in vivo, read-out: Vdss
[7] = Permeability by PAMPA; format: ADME; conditions: read-out: permeability
Procedure, shortened: (§1)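 Passive permeability was measured by PAMPA, or by its blood–brain barrier variant PAMPA–BBB. Each gives effective permeability in units of 10^-6 cm/s.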

[8] = Cmax in rat at 10 mg/kg, po; format: ADME, organism-based; design: dose 10 mg/kg, route oral; conditions: in vivo
[9] = Tmax in rat brain at 10 mg/kg, ip; format: ADME, organism-based; design: dose 10 mg/kg, route intraperitoneal
[10] = AUC in rat brain at 10 mg/kg, ip; format: ADME, organism-based; design: dose 10 mg/kg, route intraperitoneal
[11] = Tmax in rat plasma at 10 mg/kg, ip; format: ADME, organism-based; design: dose 10 mg/kg, route intraperitoneal
[12] = Cmax in rat plasma at 10 mg/kg, ip; format: ADME, organism-based; design: dose 10 mg/kg, route intraperitoneal
[13] = Oral bioavailability in rat at 10 mg/kg; format: ADME, organism-based; conditions: in vivo
[14] = Aqueous solubility at pH 3.1; format: physicochemical; conditions: aqueous medium
[15] = AUC in rat at 10 mg/kg, po; format: ADME, organism-based; design: dose 10 mg/kg, route oral; conditions: plasma
[16] = Blood-brain barrier permeability by PAMPA-BBB assay; format: ADME; procedure, shortened: as §1
[17] = Tmax in rat at 10 mg/kg, po; format: ADME, organism-based; design: dose 10 mg/kg, route oral; conditions: in vivo
Histamine H3 receptor [18] = biological target: Histamine H3 receptor (Homo sapiens, UniProt Q9Y5N1); test: Displacement of [3H](R)-alpha-methylhistamine from human cloned histamine H3 receptor expressed in HEK293T cells by liquid scintillation spectrometry; format: cell-based, HEK-293T
Chain of Histamine H3 receptor (Homo sapiens, UniProt Q9Y5N1) (Q9Y5N1 whole entry): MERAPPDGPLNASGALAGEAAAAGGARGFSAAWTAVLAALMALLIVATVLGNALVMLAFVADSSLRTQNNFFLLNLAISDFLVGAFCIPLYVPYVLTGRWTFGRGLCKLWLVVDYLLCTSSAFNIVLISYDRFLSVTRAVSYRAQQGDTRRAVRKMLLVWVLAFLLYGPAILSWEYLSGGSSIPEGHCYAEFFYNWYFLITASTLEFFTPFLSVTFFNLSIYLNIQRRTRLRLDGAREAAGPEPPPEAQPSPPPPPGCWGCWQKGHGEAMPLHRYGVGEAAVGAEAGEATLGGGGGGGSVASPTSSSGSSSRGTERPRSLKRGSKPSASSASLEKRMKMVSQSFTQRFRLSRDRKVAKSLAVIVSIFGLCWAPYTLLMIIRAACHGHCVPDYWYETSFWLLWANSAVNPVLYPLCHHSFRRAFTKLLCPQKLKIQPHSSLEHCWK

[19] = AUC in rat plasma at 30 mg/kg, ip; format: ADME, organism-based; design: dose 30 mg/kg, route intraperitoneal
[20] = Cmax in rat plasma at 30 mg/kg, ip; format: ADME, organism-based; design: dose 30 mg/kg, route intraperitoneal
[21] = Ratio of AUC in rat brain to plasma at 30 mg/kg, ip; format: ADME, organism-based; design: dose 30 mg/kg, route intraperitoneal; conditions: brain and plasma
Procedure, shortened: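 Rats given a single 30 mg/kg intraperitoneal injection. Brain and plasma exposure were measured, with Cmax and Tmax recorded for each. The ratio is brain AUC (h ng/mL) divided by plasma AUC.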

Rattus norvegicus [22] = test: Reversal of delay-induced retention deficit behavior in ip dosed rat assessed as differential novel and familiar object recognition; format: functional; conditions: read-out: MED
Procedure, shortened: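 Rats received test compound ip at 0.1, 0.3, 1 or 3 mg/kg, or vehicle, before the learning trial. Exploration of the novel and familiar objects was then scored. Groups were compared with vehicle, with significance at p <0.03 and p <0.005.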

[23] = Tmax in rat brain at 30 mg/kg, ip; format: ADME, organism-based; design: dose 30 mg/kg, route intraperitoneal
[24] = AUC in rat brain at 30 mg/kg, ip; format: ADME, organism-based; design: dose 30 mg/kg, route intraperitoneal
Rattus norvegicus [25] = test: Decrease in (R)-alpha-methylhistamine-induced water intake in rat at 30 mg/kg, ip; format: functional, organism-based; design: dose 30 mg/kg
Procedure, shortened: (§2)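 Water intake was induced in rats by the H3R agonist (R)-α-methylhistamine, which acts via central H3R. Antagonist was dosed ip. Significance was p <0.05 versus vehicle and versus (R)-α-methylhistamine alone.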

Histamine H3 receptor [26] = biological target: Histamine H3 receptor (Rattus norvegicus, UniProt Q9QYN8); test: Binding affinity to rat histamine H3 receptor
Chain of Histamine H3 receptor (Rattus norvegicus, UniProt Q9QYN8) (Q9QYN8 whole entry): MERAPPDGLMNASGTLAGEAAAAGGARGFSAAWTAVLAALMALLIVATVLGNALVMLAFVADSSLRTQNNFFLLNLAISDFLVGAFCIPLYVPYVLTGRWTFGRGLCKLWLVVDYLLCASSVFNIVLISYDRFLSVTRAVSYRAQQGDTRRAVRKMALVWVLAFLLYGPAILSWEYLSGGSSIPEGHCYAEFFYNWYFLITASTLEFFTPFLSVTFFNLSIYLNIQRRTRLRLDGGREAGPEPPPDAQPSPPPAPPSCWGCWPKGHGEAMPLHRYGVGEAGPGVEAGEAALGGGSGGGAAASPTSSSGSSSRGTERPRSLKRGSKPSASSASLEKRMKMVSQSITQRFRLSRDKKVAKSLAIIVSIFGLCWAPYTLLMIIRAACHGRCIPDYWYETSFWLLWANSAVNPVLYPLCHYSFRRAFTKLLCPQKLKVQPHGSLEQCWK

[27] = Tmax in rat plasma at 30 mg/kg, ip; format: ADME, organism-based; design: dose 30 mg/kg, route intraperitoneal
Rattus norvegicus [28] = test: Decrease in (R)-alpha-methylhistamine-induced water intake in rat at 10 mg/kg, ip; format: functional, organism-based; design: dose 10 mg/kg; procedure, shortened: as §2
[29] = Cmax in rat brain at 30 mg/kg, ip; format: ADME, organism-based; design: dose 30 mg/kg, route intraperitoneal
[30] = Fraction unbound in rat brain at 30 mg/kg, ip; format: ADME, organism-based; design: dose 30 mg/kg, route intraperitoneal
Caco-2 = test: Ratio of permeability across basolateral to apical side over apical to basolateral side of human Caco-2 cell membrane
[31] = Permeability across apical to basolateral side of human Caco-2 cell membrane; format: ADME, cell-based; conditions: read-out: permeability

Papp [7] | solubility [14] | pBBB [16] | Ki (Histamine H3 receptor [18]) | SMILES | further results
7.3 ×10⁻⁶ cm/s | 13 µg/mL (≈ 31.9 µM) | 8.6 ×10⁻⁶ cm/s | 150 nM | O=C(c1ccc(Cn2ccc3ccc(Cl)cc32)cc1)N1CC[C@H](N2CCCC2)C1 | 
 |  |  | 91 nM | CCN(C)C1CCN(C(=O)c2ccc(Cn3c(-c4ccccc4)nc4ccccc43)cc2)C1 (stereo unspecified) | 
 |  |  | 1200 nM | CN(CCO)C1CCN(C(=O)c2ccc(Cn3c(-c4ccccc4)nc4ccccc43)cc2)C1 (stereo unspecified) | 
 |  |  | 235 nM | CN(C)C1CCN(C(=O)c2ccc(Cn3c(-c4ccccn4)nc4ccccc43)cc2)C1 (stereo unspecified) | 
6.5 ×10⁻⁶ cm/s | 18 µg/mL (≈ 44.1 µM) | 7 ×10⁻⁶ cm/s | 2.5 nM | O=C(c1ccc(Cn2ccc3cccc(Cl)c32)cc1)N1CC[C@H](N2CCCC2)C1 | AUC [19]: 2180 ng·h/mL; Cmax [20]: 1090 ng/mL; Kp [21]: 6.9; half-life [4]: 1.9 h; minimal effective dose (Rattus norvegicus [22]): 0.3 mg/kg; clearance [5]: 112 mL/min/kg; Vd [6]: 7.3 L/kg; Tmax [23]: 0.5 h; Cmax [8]: 22 ng/mL; AUC [24]: 15000 ng·h/mL; bioavailability [13]: 5%; AUC [15]: 63 ng·h/mL; Activity (Rattus norvegicus [25]): Active; Ki (Histamine H3 receptor [26]): 21.7 nM; Tmax [27]: 0.5 h; Activity (Rattus norvegicus [28]): Active; Tmax [17]: 1.2 h; Cmax [29]: 16 µM; fraction unbound [30]: 0.035
8.3 ×10⁻⁶ cm/s | 28 µg/mL (≈ 75 µM) | 9.4 ×10⁻⁶ cm/s | 15 nM | O=C(c1ccc(Cn2ccc3ccccc32)cc1)N1CC[C@H](N2CCCC2)C1 | 
 |  |  | 17 nM | Cc1nc2ccccc2n1Cc1ccc(C(=O)N2CCC(N(C)C)C2)cc1 (stereo unspecified) | 
 |  |  | 10 nM | O=C(c1ccc(Cn2c(-c3ccccc3)nc3ccccc32)cc1)N1CCC(N2CCCC2)C1 (stereo unspecified) | 
 |  |  | 65 nM | CN(C)[C@H]1CCN(C(=O)c2ccc(Cn3c(-c4ccccc4)nc4ccccc43)cc2)C1 | 

The next lines start with the compound.

SMILES | Papp [7] | solubility [14] | pBBB [16] | Ki (Histamine H3 receptor [18]) | further results
O=C(c1ccc(Cn2cnc3ccccc32)cc1)N1CC[C@H](N2CCCC2)C1 | 0.3 ×10⁻⁶ cm/s | 51 µg/mL (≈ 136 µM) | 3.7 ×10⁻⁶ cm/s |  | fraction unbound [1]: 0.138; AUC [2]: 1040 ng·h/mL; Cmax [3]: 0.245 µM; half-life [4]: 1.3 h; clearance [5]: 56 mL/min/kg; Vd [6]: 3.6 L/kg; Cmax [8]: 1750 ng/mL; Tmax [9]: 1 h; AUC [10]: 231 ng·h/mL; Tmax [11]: 1 h; Cmax [12]: 388 ng/mL; bioavailability [13]: 93%; AUC [15]: 2740 ng·h/mL; Tmax [17]: 0.4 h
Cc1nc2ccccc2n1Cc1ccc(C(=O)N2CC[C@H](N3CCCC3)C2)cc1 | 0.3 ×10⁻⁶ cm/s | 32 µg/mL (≈ 82.4 µM) | 4 ×10⁻⁶ cm/s |  | 
O=C(c1ccc(Cn2ccc3cc(Cl)ccc32)cc1)N1CC[C@H](N2CCCC2)C1 | 7.8 ×10⁻⁶ cm/s | 10 µg/mL (≈ 24.5 µM) | 8.1 ×10⁻⁶ cm/s | 130 nM | 
CN(C)[C@@H]1CCN(C(=O)c2ccc(Cn3c(-c4ccccc4)nc4ccccc43)cc2)C1 |  |  |  | 440 nM | 
CN(C)C1CCN(C(=O)c2ccc(Cn3c(-c4ccccc4)nc4ccccc43)cc2)C1 (stereo unspecified) | 4.4 ×10⁻⁶ cm/s | > 100 µg/mL | 9.4 ×10⁻⁶ cm/s | 100 nM | Ratio (Caco-2): 1.3; Papp A→B [31]: 84.9 ×10⁻⁶ cm/s
O=C(c1ccccc1Cn1cnc2ccccc21)N1CCC(N2CCCC2)C1 (stereo unspecified) |  |  |  | 4000 nM | 
CN(C)C1CCN(C(=O)c2ccc(Cn3cnc4ccccc43)cc2)C1 (stereo unspecified) |  |  |  | 390 nM | 
O=C(c1cccc(Cn2cnc3ccccc32)c1)N1CCC(N2CCCC2)C1 (stereo unspecified) |  |  |  | 400 nM | 
